# Screening data (PubChem)
# Only some compounds are listed: those with a hit (about 12% of all), similar ones and a draw of the others.
# RAM network inh: inhibitors of the yeast RAM network, primary screen, dse1pr::URA3 reporter, 5-FOA selection | S. cerevisiae dse1pr::URA3 reporter, 5-FOA growth OD615, 2 d; analog-sensitive cbk1-as2 kinase mutant strain | inhibition, % at 50 µM | 190,000 tested, 1.8% active | AID 868, 2007;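 active = inhibition above a set limit, 3 SD over mean compound inhibition, cut at about 8.4% in these data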;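 note: inhibition rescues growth on 5-FOA so higher OD means more RAM inhibition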
# ABCG2 block: ABCG2 efflux pump inhibitors, primary screen, multiplex with ABCB1, IgMXP3 cells, flow cytometry | Broad substrate specificity ATP-binding cassette transporter ABCG2 (Homo sapiens), Q9UNQ0 | JC-1 efflux | inhibition, % at 6.6 µM | 190,000 tested, 0.1% active;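 active = inhibition above 80%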
#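 Read-out basis: Efflux inhibition in percent versus controls | Test system: ABCG2 IgMXP3 and barcoded ABCB1 CCRF-Adr cell mix | Quantity: 3 million cells/mL in well | Schedule: 10 min at 25 °C | Control set: Nicardipine as high control, DMSO as low control | Reagent: JC-1 as fluorescent efflux pump substrate | Signal: Flow cytometry of retained JC-1 fluorescence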
# ABCB1 inh: ABCB1 efflux pump inhibitors, primary screen, cell-based, multiplex, flow cytometry, ABCG2 counter-screen | ATP-dependent translocase ABCB1 (Homo sapiens), P08183 | CCRF-Adr cells, JC-1 efflux | inhibition, % at 6.6 µM | 190,000 tested, 0.067% active; in the data active = inhibition above about 40%;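 note: higher value means more JC-1 retained so stronger ABCB1 efflux block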
# WT yeast gro inh: growth inhibition of WT strain, primary screen, mitochondrial fusion inhibitor project, WT and mutant strains, chemical genetic | mitochondrial fusion phenotypic screen | inhibition, % at 10 µM | 190,000 tested, 2.1% active | AID 1362, 2008; in the data active = inhibition above about 58%; tested in S. cerevisiae
# Lmaj promast: Leishmania major promastigote growth inhibition, primary screen. Leishmania major promastigotes, resazurin fluorescence viability. inhibition, % at 10 µM. 200,000 tested, 9% active. AID 1063, 2008; in the data active = inhibition above about 50%;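 note: promastigotes grown with compound for 44 hours at 28 °C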
# Numbers stand for hits; i = inactive; nt = no result shown.
SMILES,RAM network inh,ABCG2 block,ABCB1 inh,WT yeast gro inh,Lmaj promast
CCN(CC)S(=O)(=O)c1ccc2c(c1)nc(CCC(=O)OCC(=O)Nc1cc(OC)cc(OC)c1)n2C,i,i,i,i,63.7
C=CCSc1nc2ccccc2n1C(=O)/C=C/c1ccc(OC)c(OC)c1,i,i,i,nt,71
COc1ccc(NC(=S)/N=C(\N)Nc2nc(C)c3ccc(C)cc3n2)cc1,i,i,i,i,i
COCCNc1nnc(SCC(=O)Nc2sc3c(c2C(=O)c2ccccc2)CCCC3)s1,i,i,i,i,i
Cc1c(C(O)CN2CCN(Cc3ccc4c(c3)OCO4)CC2)c2ccccc2n1C (configuration not stated),i,i,i,i,100.1
CC12CC3CC(C)(C1)CC(C(=O)NC(=S)N1CCCCC1)(C3)C2,i,i,i,77,i
COc1cccc(CN(CC(=O)NC2CCCC2)C(=O)Cn2nnc(-c3cccs3)n2)c1,i,i,i,i,i
O=C(Cc1ccc(Br)cc1)N(Cc1ccccc1)c1ccccn1,i,i,i,i,i
Cc1nn(-c2ccccc2)c2[nH]c(=O)c(CNCc3ccc4c(c3)OCO4)cc12,i,i,i,i,i
OC(CNCCC1C=Nc2ccccc21)Cn1c2ccc(Cl)cc2c2cc(Cl)ccc21 (configuration not stated),i,i,i,98,100
CCn1c(SCC(=O)O)nnc1-c1cccnc1,i,i,i,i,i
COc1ccc(-c2noc(N(C)CC(=O)Nc3cccc(C(F)(F)F)c3)n2)cc1,10.5,i,i,64.6,i
Cc1ccccc1NCC(=O)N/N=C/C(Br)=C/c1ccccc1,i,i,i,i,i
Cc1cc2c(cc1C)C(c1ccccc1Br)CC(=O)N2 (configuration not stated),i,i,i,i,99
Cc1ccc(C(CC(N)=O)c2ccco2)cc1 (configuration not stated),i,i,i,i,i
CCOc1cccc2sc(N(CCCN(C)C)C(=O)c3ccc(S(=O)(=O)N(C)c4ccccc4)cc3)nc12,i,i,i,i,88.3
O=C1CCN1C1(C(=O)NC2CCCCC2)CCCC1,i,i,i,i,i
Cc1cc(=O)[nH]c(SCc2nc3ccc([N+](=O)[O-])cc3[nH]2)n1,i,i,i,i,55.3
COc1cc2nc(N(C)C)nc(N)c2cc1OC,i,i,i,i,100
Cc1nc2c(-c3ccc(F)cc3)cnn2c2c1CCC2,i,i,i,i,i
CCCNC(=O)c1ccccc1NC(=O)c1ccccc1SC,i,i,i,i,i
CCCCNC(=O)C1CCN(S(=O)(=O)N2CCOCC2)CC1,i,i,i,i,i
CCN1CCN(C(=O)CN(c2ccc(F)c(Cl)c2)S(C)(=O)=O)CC1,i,i,i,i,i
CC(=O)N1N=C(c2ccc(C)cc2)OC1c1ccc(Br)cc1 (configuration not stated),i,i,i,63,i
O=C(COC(=O)c1cccc2ccccc12)NCCCc1ccccc1,11,i,i,i,i
SMILES,RAM network inh,ABCG2 block,ABCB1 inh,WT yeast gro inh,Lmaj promast
CCC(C)n1c(SCC(=O)NC(=O)c2cccn2C)nc2ccccc2c1=O (configuration not stated),i,i,i,i,i
Nc1ccn(Cc2ccc(F)cc2)n1,i,i,i,i,i
CCSc1nnc(C)c2ccccc12,i,i,i,i,i
COc1cc(CNc2ccc(NC(C)=O)cc2)ccc1OCc1ccccc1C,i,i,i,i,73
Nc1c(Cl)ncnc1N/N=C/c1ccc2ccccc2n1,i,i,i,i,99.6
Cc1ccc(S(=O)(=O)N2Cc3ccccc3CC2C(=O)Nn2cnnc2)cc1 (configuration not stated),i,i,i,i,i
CC(C)(C)C1CCC(=NOC(=O)c2ccc(F)cc2)CC1 (configuration not stated),i,i,i,98.1,i
CCN1/C(=C\C=C(C(C)=O)C(C)=O)Sc2ccccc21,i,i,i,i,i
CN1/C(=C/C(=O)C2CC2)C(C)(C)c2ccccc21,i,i,i,i,i
CCOC(=O)c1[nH]cnc1C(=O)Nc1ccccc1OC,i,i,i,i,i
COc1ccc(-c2cc(-c3cccs3)c(C#N)c(SCC(=O)NCc3ccccc3OC)n2)cc1,i,i,i,i,91
Cc1ccccc1CCN(C(=O)Cn1nnc2ccccc21)C(C(=O)NCC1CCCO1)c1nc2ccccc2n1C (configuration not stated),i,i,i,i,i
C(=N\Nc1ccccn1)/c1ccc2c(c1)OCCO2,i,i,i,i,i
NC(=O)c1ccc(NC(=O)CSc2nnc(-c3ccccn3)n2N)cc1,i,i,i,i,i
O=C(NCC1CCCO1)C1CCC(=O)N1Cc1ccccc1Cl (configuration not stated),i,i,i,91,i
CCCCN(C(=O)c1ccc(S(=O)(=O)N(C)C)cc1)c1nc2ccccc2s1,i,i,i,i,i
Cc1cccc(C(C)C)c1NC(=O)c1ccc(CN(c2ccccc2)S(=O)(=O)c2ccccc2)cc1,i,i,i,i,i
NCCCCCc1nnc(SCc2ccc(Cl)c(Cl)c2)o1,i,i,i,i,100
C/C(=N\Nc1ccc([N+](=O)[O-])cc1)c1cccc(N)c1,i,i,i,i,61
CC(=O)NCCn1c(SCc2cc(=O)n3cc(Cl)ccc3n2)nc2ccccc2c1=O,11,i,i,i,i
O=C(NCc1cccnc1)Nc1ccccc1,i,i,i,i,i
S=C(Nc1cccc(Cl)c1Cl)Nn1cnnc1,i,i,i,i,i
CC(C)CCNC(=O)C(c1ccc(O)cc1)N(Cc1cccs1)C(=O)C1COc2ccccc2O1 (configuration not stated),i,i,i,i,100
Cc1ccc(NC(=O)COC(=O)c2sccc2C)cc1S(=O)(=O)N1CCOCC1,i,i,i,i,i
Cc1ccc2nc(-c3cccc(NS(C)(=O)=O)c3)cc(-c3ccccc3)c2c1,i,i,i,94,i
Cc1cc(-c2nn(-c3ccccc3F)cc2CN2CCN(c3ccncc3)CC2)c(C)s1,i,i,i,i,i
CCN=C1SC(CC(=O)NC(C)c2ccccc2)C(=O)N1CC (configuration not stated),i,i,i,i,i
